ARFGAP1 inhibitor = inhibitors of rat ARFGAP1 GAP activity, primary screen, biochemical, fluorescence polarization, GDP tracer; ADP-ribosylation factor GTPase-activating protein 1 (Rattus norvegicus), Q62848; Arfgap1-stimulated ARF1 GTP hydrolysis, GDP FP detection; inhibition, % at 16.5 µM; hit rate 0.26% among 360,000;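 active means inhibition above a per-plate limit, mean inhibition of low control wells plus 3 SD, cut at about 25% in these data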;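 further: 0% = DMSO wells with enzyme and 100% = wells lacking Arfgap1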
Target sequence (Q62848 1-136 limits assumed): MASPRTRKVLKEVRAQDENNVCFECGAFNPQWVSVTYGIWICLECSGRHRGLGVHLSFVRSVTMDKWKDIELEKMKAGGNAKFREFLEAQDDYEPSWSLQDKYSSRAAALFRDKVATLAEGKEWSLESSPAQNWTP
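System: truncated rat Arfgap1 GAP domain / Benchmarks: high control wells lacking Arfgap1, low control full reaction with DMSO / Times: compound-enzyme preincubation 20 min, reaction 120 min, detection 60 min, 25 °C / Repeats: one replicate per compound / Also added: human ARF1(Δ1-17)-GTP substrate / Measured by: Tracer-displacement fluorescence polarization with EDTA stop, 620/688 nm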
NadD inh = inhibitors of S. aureus NadD, primary screen, biochemical, colorimetric, uHTS. purified NadD enzyme, colorimetric absorbance read-out. inhibition, % at 20 µM. Nicotinate-nucleotide adenylyltransferase NadD (Staphylococcus aureus N315). hit rate 0.78% among 360,000; in the data active means inhibition above about 26%
ASAP1 GAP inh = inhibitors of human ASAP1 ArfGAP activity, primary screen, biochemical, fluorescence polarization; ASAP1-stimulated ARF1 GTP hydrolysis, GDP FP detection; Arf-GAP with SH3 domain, ANK repeat and PH domain-containing protein 1 (Homo sapiens), …; hit rate 0.19% among 360,000; inhibition, % at 16.5 µM; in the data active means inhibition above about 25%;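 further: 0% = vehicle with enzyme and substrate and 100% = no enzyme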
Target sequence (Q9ULH1 325-724 limits assumed): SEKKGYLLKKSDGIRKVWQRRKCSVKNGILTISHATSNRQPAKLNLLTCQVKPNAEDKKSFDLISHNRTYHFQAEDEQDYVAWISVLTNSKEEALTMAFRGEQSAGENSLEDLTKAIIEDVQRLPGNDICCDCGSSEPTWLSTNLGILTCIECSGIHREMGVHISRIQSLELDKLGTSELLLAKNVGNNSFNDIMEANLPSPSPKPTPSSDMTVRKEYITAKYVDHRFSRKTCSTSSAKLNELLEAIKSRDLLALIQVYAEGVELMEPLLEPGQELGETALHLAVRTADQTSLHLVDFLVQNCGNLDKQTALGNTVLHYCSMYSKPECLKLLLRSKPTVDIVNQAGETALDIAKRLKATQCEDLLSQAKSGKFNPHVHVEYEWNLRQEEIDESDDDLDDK
rCAG RNA binder = binders of r(CAG) RNA repeats, primary screen, biochemical, fluorescence. r(CAG) RNA repeat, TO-PRO-1 dye displacement fluorescence. inhibition, % at 3 µM. hit rate 1.3% among 370,000;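 active means inhibition above the plate cutoff, the mean of all test compounds on that plate plus 3 SD, cut at about 35% in these data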;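 further: 0% = DMSO alone and 100% = 100 µM mitoxantrone as full dye displacement; higher means more dye released from RNA so lower well fluorescence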
rCAG bind conf = small molecules binding CAG repeat RNA – biochemical, fluorescence, confirmation. shares compounds with rCAG RNA binder. hit rate 70% among 4,300. inhibition, % at 3 µM. r(CAG) RNA repeat, TO-PRO-1 dye displacement fluorescence;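 active means inhibition above a per-plate cutoff, the mean inhibition of sample wells plus 3 SD, cut at about 35% in these data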;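 further: loss of TO-PRO-1 fluorescence as compound displaces dye from 1x1 AA loop RNA; 0% = DMSO only wells and 100% = 100 µM mitoxantrone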
DNA CAG counter = displacement of TO-PRO-1 from CAG DNA duplex, counter-screen for rCAG RNA repeat binder project, biochemical, fluorescence, TO-PRO-1 dye, d(CAG) DNA oligo | AID 652068, 2013 | inhibition, % at 3 µM | d(CAG) DNA oligo TO-PRO-1 dye displacement | hit rate 94% among 4,300 | shares compounds with rCAG RNA binder;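 active means inhibition above its plate's cutoff, the mean test-well inhibition plus 3 SD, cut at about 4.8% in these data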;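 further: 0% = DNA dye mix with DMSO and 100% = 100 µM mitoxantrone; hits displace the dye from DNA and so lower well fluorescence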
dCAG dye DR = inhibitors of DNA CAG/GTC TO-PRO-1 complex, dose response, counter-screen for rCAG RNA repeat binder project, biochemical, fluorescence, TO-PRO-1 dye; AID 686960, 2013; hit rate 20% among 250; DNA CAG/GTC duplex TO-PRO-1 dye displacement fluorescence; shares compounds with rCAG RNA binder; IC50, µM; in the data active means IC50 below about 10 µM
* = called active by the depositor; i = inactive; x = no result given. An excerpt weighted towards active compounds, which were near 2.2% of everything screened.

SMILES	ARFGAP1 inhibitor	NadD inh	ASAP1 GAP inh	rCAG RNA binder	rCAG bind conf	DNA CAG counter	others
CCCc1cc(=O)oc2cc(C)c(CN3CCCC3)c(O)c12	-2.9	29.4*	-3.4	36.8*	24.4	11.7*
CCC(C)C(=O)Nc1nc(C)c(-c2csc(Nc3cc(OC)ccc3OC)n2)s1 (stereo not drawn)	10.6	7.2	2.5	22.5	x	x
Cc1ccc(S(=O)(=O)N(CC(=O)Nc2ccccc2C(=O)O)c2ccc(Cl)cc2)cc1	-2.9	6.4	-9.4	61.6*	58.4*	17.9*
COc1ccc(N=C(N)NC(=O)OCc2ccccc2)cc1	x	x	x	2.7	x	x
Cc1cccc(/C=C2/Sc3ccc(C(=O)NCCN4CCCC4)cc3NC2=O)c1	7.2	11.7	-1.4	17.9	x	x
O=C(O)c1cccc(S(=O)(=O)N(Cc2ccccc2)c2cccc(C(F)(F)F)c2)c1	7.7	-1.5	-4.6	52.6*	53.3*	11.5*	dCAG dye DR=>29.9
O=C(Nc1cccc(C(=O)O)c1)/C(=C/c1cccc([N+](=O)[O-])c1)NC(=O)c1cccc(Br)c1	-4.6	4.0	-28.7	46.8*	21.8	4.8*
OCC[C@@H]1C[C@H](O)[C@@H](O)[C@@]2(OCCc3cc(C(F)(F)F)ccc32)O1	-8.8	x	12.1	1.3	x	x
NC(=O)c1ccc(NC(=O)CSc2nnc(-c3ccccc3)n2-c2ccccc2)cc1	x	x	x	2.9	x	x
CCCCN1C(=O)C(CC(=O)NC2CCCC2)CC(C(=O)N2CCOCC2)=C1C (stereo not drawn)	-4.9	1.8	-9.2	1.7	x	x
Cc1cccc(NC(=O)/C(C#N)=C\c2cn(CC(=O)O)c3ccccc23)c1	1.1	-5.1	-10.0	1.8	x	x
O=C(COc1ccccc1/C=C\c1[nH]c(=O)[nH]c(=O)c1[N+](=O)[O-])Nc1ccccc1	12.4	1.1	11.3	68.3*	43.0*	14.2*
O=C(O)c1cccc(NN=C2c3ccccc3-c3ccccc32)c1	-4.7	-1.9	1.2	86.8*	80.8*	46.8*
Oc1ccc(Br)cc1CNc1cccc2cccnc12	11.9	10.2	10.5	9.3	x	x
CCOC(=O)C1C(=O)CC(=O)C(C(=O)OCC)C1c1ccc(O)cc1 (stereo not drawn)	3.5	-6.2	3.1	36.3*	2.7	0.8
COC(=O)C1=CN(c2ccc(F)cc2)C(N)=C(C#N)C1c1cccc(OC)c1OC (stereo not drawn)	-3.0	x	1.0	3.2	x	x
Cc1ccc(S(=O)(=O)NC(=O)C2(C)CCN2C(=O)c2ccccc2CCc2ccccc2)cc1 (stereo not drawn)	-8.2	3.6	-7.1	48.5*	47.7*	14.1*
COc1ccc2[nH]c3c(C)c4ccncc4c(C)c3c2c1	3.4	36.5*	0.3	37.4*	24.7	27.2*
O=S1(=O)c2ccc(N3CCC[C@@H]3CO)cc2O[C@@H]2CCN1C2	x	x	x	3.1	x	x
Nc1[nH]c2cc([N+](=O)[O-])ccc2c1-c1ccccn1	-2.9	0.4	2.8	41.0*	18.4	19.3*
CCCCC(CC)C(=O)Nc1cc(C(=O)NCc2ccc(C)cc2)ccc1N1CCC2(CC1)CC(c1cccc(Br)c1)=NO2 (stereo not drawn)	-5.0	28.3	-2.5	9.4	x	x
COCc1cc(C)n(CC(=O)N/N=C/c2ccc(-c3ccc(Cl)c(C(=O)O)c3)o2)c(=O)c1C#N	-1.1	6.0	6.3	37.8*	40.7*	13.8*
N=C1/C(=C\c2ccc(OC(=O)c3ccccc3Cl)cc2)C(=O)N=C2SC(N3CCOCC3)=NN12	-4.5	47.7*	-2.7	37.0*	63.2*	26.5*
Cc1ccc(N=Nc2c(N)n[nH]c2N)cc1	-0.1	-1.3	1.7	4.1	x	x
O=S(=O)(Nc1cccc(S(=O)(=O)N2CCCC2)c1)c1ccc(Cl)cc1	-0.4	-6.0	-10.1	35.8*	17.6	6.5*
SMILES	ARFGAP1 inhibitor	NadD inh	ASAP1 GAP inh	rCAG RNA binder	rCAG bind conf	DNA CAG counter	others
CN(Cc1ccccc1)C(=O)c1cnc(Cc2c[nH]c3ccccc23)c(I)c1	17.3	4.1	-3.2	5.2	x	x
COc1ccc(NC(=S)NNc2ccc([N+](=O)[O-])cc2S(=O)(=O)Nc2ccc(C)cc2C)cc1	7.5	18.8	24.2	39.0*	80.7*	45.1*
Cc1ccccc1N1C(=O)C2C3CC(=O)C(c4ccccc43)C2C1=O (stereo not drawn)	-9.1	-3.4	-6.5	-5.5	x	x
CCCCNC(=S)NNC(=O)c1cc(-c2cccnc2)nc2ccccc12	4.3	11.0	13.2	43.4*	31.5	7.7*
COc1cccc(C(=O)NCC2CCN(C(=O)C(=O)c3cc4ccccc4o3)CC2)c1	-4.3	x	0.4	4.6	x	x
O=C(NCCO)c1ccc(-c2ccc3nncn3c2)cc1	-0.2	0.2	-1.6	3.9	x	x
O=C(NNC(=S)Nc1ccccc1)c1cc(-c2cccnc2)nc2ccccc12	15.5	5.4	19.1	50.5*	43.3*	13.0*
COc1ccc(/C=N/NC(=O)c2ccc(O)cc2O)cc1CSc1ccccn1	16.0	23.3	16.0	35.9*	32.1	12.0*
Cc1ccc(OCc2nnc(SCC(=O)c3ccc(-c4ccccc4)cc3)n2Cc2ccco2)cc1	x	x	x	15.7	x	x
CCc1nnc(NS(=O)(=O)c2ccc(NC(=O)/C=C/c3ccc(F)cc3)cc2)s1	-7.4	3.3	-1.3	72.9*	49.6*	20.3*

Source: PubChem (several laboratories)
